Reference: ChEMBL document CHEMBL5356993, “Novel pyrazolo[3,4-d]pyrimidine derivatives: design, synthesis, anticancer evaluation, VEGFR-2 inhibition, and antiangiogenic activity” (RSC Med Chem, 2023)

What was measured:
Format in all cases: functional
Details in all cases: read-out: GI
OVCAR-5 = experiment: Antiproliferative activity against human OVCAR-5 cells assessed as cell growth inhibition at 10 uM incubated for 48 hrs by SRB assay relative to control
Procedure, shortened: (§1)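 Cells plated in 96-well plates at […] cells/well and preincubated 24 h at 37 °C, 5% CO2. Time-zero plates were TCA-fixed. Compound was diluted in medium with 50 µg/mL gentamicin and cells exposed for 48 h. Adherent cells fixed with 10% final TCA; suspension cells with 16% final TCA. Plates stained with 0.4% SRB in 1% acetic acid, dye solubilized in 10 mM Trizma, absorbance read at 515 nm. Percent growth calculated against time-zero and control.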

NCI-H322M = experiment: Antiproliferative activity against human NCI-H322M cells assessed as cell growth inhibition at 10 uM incubated for 48 hrs by SRB assay relative to control
COLO 205 = experiment: Antiproliferative activity against human COLO 205 cells assessed as cell growth inhibition at 10 uM incubated for 48 hrs by SRB assay relative to control
HCT-116 = experiment: Antiproliferative activity against human HCT-116 cells assessed as cell growth inhibition at 10 uM incubated for 48 hrs by SRB assay relative to control
HCT-15 = experiment: Antiproliferative activity against human HCT-15 cells assessed as cell growth inhibition at 10 uM incubated for 48 hrs by SRB assay relative to control
KM12 = experiment: Antiproliferative activity against human KM12 cells assessed as cell growth inhibition at 10 uM incubated for 48 hrs by SRB assay relative to control; procedure, shortened: as §1
SW-620 = experiment: Antiproliferative activity against human SW620 cells assessed as cell growth inhibition at 10 uM incubated for 48 hrs by SRB assay relative to control
Procedure, shortened: (§2)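 Cells pre-incubated 24 h at 37°C, 5% CO2, then exposed to compound (DMSO stock diluted in medium with 50 µg/mL gentamicin) for 48 h. Adherent cells fixed with cold TCA (final 10%, 60 min, 4°C); suspension cells fixed with 16% TCA final. Stained with 0.4% SRB in 1% acetic acid for 10 min, dye solubilized in 10 mM Trizma base, absorbance read at 515 nm. Growth calculated against time-zero and untreated control plates.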

SF-268 = experiment: Antiproliferative activity against human SF-268 cells assessed as cell growth inhibition at 10 uM incubated for 48 hrs by SRB assay relative to control
SF-295 = experiment: Antiproliferative activity against human SF-295 cells assessed as cell growth inhibition at 10 uM incubated for 48 hrs by SRB assay relative to control; procedure, shortened: as §1
LOX IMVI = experiment: Antiproliferative activity against human LOX IMVI cells assessed as cell growth inhibition at 10 uM incubated for 48 hrs by SRB assay relative to control
Malme-3M = experiment: Antiproliferative activity against human Malme-3M cells assessed as cell growth inhibition at 10 uM incubated for 48 hrs by SRB assay relative to control
MDA-MB-435 = experiment: Antiproliferative activity against human MDA-MB-435 cells assessed as cell growth inhibition at 10 uM incubated for 48 hrs by SRB assay relative to control
SK-MEL-2 = experiment: Antiproliferative activity against human SK-MEL-2 cells assessed as cell growth inhibition at 10 uM incubated for 48 hrs by SRB assay relative to control; procedure, shortened: as §1
SK-MEL-28 = experiment: Antiproliferative activity against human SK-MEL-28 cells assessed as cell growth inhibition at 10 uM incubated for 48 hrs by SRB assay relative to control; procedure, shortened: as §1
UACC-62 = experiment: Antiproliferative activity against human UACC-62 cells assessed as cell growth inhibition at 10 uM incubated for 48 hrs by SRB assay relative to control; procedure, shortened: as §2
IGROV-1 = experiment: Antiproliferative activity against human IGROV-1 cells assessed as cell growth inhibition at 10 uM incubated for 48 hrs by SRB assay relative to control
OVCAR-3 = experiment: Antiproliferative activity against human OVCAR-3 cells assessed as cell growth inhibition at 10 uM incubated for 48 hrs by SRB assay relative to control; procedure, shortened: as §1
OVCAR-8 = experiment: Antiproliferative activity against human OVCAR-8 cells assessed as cell growth inhibition at 10 uM incubated for 48 hrs by SRB assay relative to control
NCI/ADR-RES = experiment: Antiproliferative activity against human NCI-ADR-RES cells assessed as cell growth inhibition at 10 uM incubated for 48 hrs by SRB assay relative to control
SK-OV-3 = experiment: Antiproliferative activity against human SK-OV-3 cells assessed as cell growth inhibition at 10 uM incubated for 48 hrs by SRB assay relative to control; procedure, shortened: as §1
A498 = experiment: Antiproliferative activity against human A498 cells assessed as cell growth inhibition at 10 uM incubated for 48 hrs by SRB assay relative to control; procedure, shortened: as §1
ACHN = experiment: Antiproliferative activity against human ACHN cells assessed as cell growth inhibition at 10 uM incubated for 48 hrs by SRB assay relative to control
CAKI-1 = experiment: Antiproliferative activity against human CAKI-1 cells assessed as cell growth inhibition at 10 uM incubated for 48 hrs by SRB assay relative to control
TK-10 = experiment: Antiproliferative activity against human TK-10 cells assessed as cell growth inhibition at 10 uM incubated for 48 hrs by SRB assay relative to control; procedure, shortened: as §2
PC-3 = experiment: Antiproliferative activity against human PC-3 cells assessed as cell growth inhibition at 10 uM incubated for 48 hrs by SRB assay relative to control
DU-145 = experiment: Antiproliferative activity against human DU-145 cells assessed as cell growth inhibition at 10 uM incubated for 48 hrs by SRB assay relative to control
MDA-MB-468 = experiment: Antiproliferative activity against human MDA-MB-468 cells assessed as cell growth inhibition at 10 uM incubated for 48 hrs by SRB assay relative to control
HOP-92 = experiment: Antiproliferative activity against human HOP-92 cells assessed as cell growth inhibition at 10 uM incubated for 48 hrs by SRB assay relative to control; procedure, shortened: as §1
HOP-62 = experiment: Antiproliferative activity against human HOP-62 cells assessed as cell growth inhibition at 10 uM incubated for 48 hrs by SRB assay relative to control
A549 = experiment: Antiproliferative activity against human A549 cells assessed as cell growth inhibition at 10 uM incubated for 48 hrs by SRB assay relative to control
RPMI-8226 = experiment: Antiproliferative activity against human RPMI-8226 cells assessed as cell growth inhibition at 10 uM incubated for 48 hrs by SRB assay relative to control
HL-60(TB) = experiment: Antiproliferative activity against human HL-60(TB) cells assessed as cell growth inhibition at 10 uM incubated for 48 hrs by SRB assay relative to control
Procedure, shortened: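 Cells were plated at […] cells/well and preincubated 24 h at 37°C, 5% CO2, with time-zero plates TCA-fixed. Compound was diluted from DMSO stock in medium with 50 µg/mL gentamicin, then exposed for 48 h. Settled suspension cells were fixed with 80% TCA (final 16%), stained with 0.4% SRB and solubilized in 10 mM Trizma, A515. Growth was taken relative to Tz and control.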

SMILES | inhibition of growth at 10 µM (OVCAR-5) | inhibition of growth at 10 µM (NCI-H322M) | inhibition of growth at 10 µM (COLO 205) | inhibition of growth at 10 µM (HCT-116) | inhibition of growth at 10 µM (HCT-15) | inhibition of growth at 10 µM (KM12) | inhibition of growth at 10 µM (SW-620) | inhibition of growth at 10 µM (SF-268) | inhibition of growth at 10 µM (SF-295) | inhibition of growth at 10 µM (LOX IMVI) | inhibition of growth at 10 µM (Malme-3M) | inhibition of growth at 10 µM (MDA-MB-435) | inhibition of growth at 10 µM (SK-MEL-2) | inhibition of growth at 10 µM (SK-MEL-28) | inhibition of growth at 10 µM (UACC-62) | inhibition of growth at 10 µM (IGROV-1) | inhibition of growth at 10 µM (OVCAR-3) | inhibition of growth at 10 µM (OVCAR-8) | inhibition of growth at 10 µM (NCI/ADR-RES) | inhibition of growth at 10 µM (SK-OV-3) | also measured
Cc1nc2c(cnn2-c2ccccc2)c(=O)n1-c1ccc(NC(=O)c2ccc([N+](=O)[O-])cc2)cc1 | < 15% | 17.2% | 25.9% | 55.6% | 28.6% | 20.4% | < 15% | < 15% | 56.3% | 34.1% | 34% | 33.6% | 29.3% | 18.2% | 39.6% | 31.1% | < 15% | 34.1% | 47.2% | < 15% | inhibition of growth at 10 µM (A498): 19.6%; inhibition of growth at 10 µM (ACHN): 39.6%; inhibition of growth at 10 µM (CAKI-1): 31.5%; inhibition of growth at 10 µM (TK-10): 31.5%; inhibition of growth at 10 µM (PC-3): 33.7%; inhibition of growth at 10 µM (DU-145): 21%; inhibition of growth at 10 µM (MDA-MB-468): 68.6%; inhibition of growth at 10 µM (HOP-92): < 15%; inhibition of growth at 10 µM (HOP-62): < 15%; inhibition of growth at 10 µM (A549): 33%; inhibition of growth at 10 µM (RPMI-8226): 47.7%; inhibition of growth at 10 µM (HL-60(TB)): 54%
Cc1ccc(C(=O)Nc2ccc(-n3c(C)nc4c(cnn4-c4ccccc4)c3=O)cc2)cc1 | < 15% | < 15% | 22.6% | 48.5% | 24.6% | 22.5% | < 15% | < 15% | 49.4% | 32.8% | 32.3% | 29.4% | 21.7% | 19.3% | 39.2% | 28.4% | < 15% | 23.2% | 47.3% | < 15% | inhibition of growth at 10 µM (A498): < 15%; inhibition of growth at 10 µM (ACHN): 38.2%; inhibition of growth at 10 µM (CAKI-1): 27.6%; inhibition of growth at 10 µM (TK-10): 17.7%; inhibition of growth at 10 µM (PC-3): 28.4%; inhibition of growth at 10 µM (DU-145): 15.1%; inhibition of growth at 10 µM (MDA-MB-468): 78.9%; inhibition of growth at 10 µM (HOP-92): < 15%; inhibition of growth at 10 µM (HOP-62): 21.2%; inhibition of growth at 10 µM (A549): 34.2%; inhibition of growth at 10 µM (RPMI-8226): 41.6%; inhibition of growth at 10 µM (HL-60(TB)): 48.6%
